Assay results: ChEMBL document CHEMBL1151428, “Capability of 11 antipneumococcal antibiotics to select for resistance by multistep and single-step methodologies” (2007)

Legend:
Format in all cases: functional
Streptococcus pneumoniae [1] = experiment: Antimicrobial activity against drug-resistant Streptococcus pneumoniae isolate 24 after 14 passages with Telithromycin measured after 10 antibiotic-free subculture by multi-step resistance selection technique
Summary of the method: (§1)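 Mutants selected by daily broth passage in subinhibitory drug in cation-adjusted Mueller-Hinton broth with 5% lysed horse blood. Stability was tested by 10 daily passages on blood agar without antibiotic, then macrodilution MIC.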

Streptococcus pneumoniae [2] = experiment: Antimicrobial activity against drug-resistant Streptococcus pneumoniae isolate 1077 after 49 passages with clindamycin measured after 10 antibiotic-free subculture by multi-step resistance selection technique
Streptococcus pneumoniae [3] = experiment: Antimicrobial activity against drug-resistant Streptococcus pneumoniae isolate 1077 by NCCLS M7-A7 method
Streptococcus pneumoniae [4] = experiment: Antimicrobial activity against drug-resistant Streptococcus pneumoniae isolate 3676 after 50 passages by multi-step resistance selection technique
Summary of the method: (§2)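 Daily serial passage in broth at subinhibitory drug levels: 1 ml cation-adjusted Mueller-Hinton broth with 5% lysed horse blood; fresh broth for tigecycline. Each day 10 μl inoculum taken from the tube one to two dilutions below MIC matching growth-control turbidity, used to set next MIC. Continued until ≥8-fold MIC rise, minimum 14, maximum 50 passages; MIC read by macrodilution.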

Streptococcus pneumoniae [5] = experiment: Antimicrobial activity against drug-resistant Streptococcus pneumoniae isolate 3243 after 29 passages with Telithromycin measured after 10 antibiotic-free subculture by multi-step resistance selection technique; summary of the method: as §1
Streptococcus pneumoniae [6] = experiment: Antimicrobial activity against drug-resistant Streptococcus pneumoniae isolate 3665 by NCCLS M7-A7 method
Streptococcus pneumoniae [7] = experiment: Antimicrobial activity against drug-resistant Streptococcus pneumoniae isolate 1635 after 14 passages by multi-step resistance selection technique
Summary of the method: (§3)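 Daily serial passage in subinhibitory drug levels in 1 ml cation-adjusted Mueller-Hinton broth with 5% lysed horse blood; fresh broth for tigecycline. Each day, 10 μl were taken from the tube one to two dilutions below the MIC whose turbidity matched the growth control, and used to set the next MIC. […] MIC by macrodilution.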

Streptococcus pneumoniae [8] = experiment: Antimicrobial activity against drug-resistant Streptococcus pneumoniae isolate 3243 after 33 passages with azithromycin measured after 10 antibiotic-free subculture by multi-step resistance selection technique; summary of the method: as §1
Streptococcus pneumoniae [9] = experiment: Antimicrobial activity against drug-resistant Streptococcus pneumoniae isolate 3243 after 20 passages with moxifloxacin measured after 10 antibiotic-free subculture by multi-step resistance selection technique; summary of the method: as §1
Streptococcus pneumoniae [10] = experiment: Antimicrobial activity against drug-resistant Streptococcus pneumoniae isolate 3243 after 50 passages by multi-step resistance selection technique; summary of the method: as §3
Streptococcus pneumoniae [11] = experiment: Antimicrobial activity against drug-resistant Streptococcus pneumoniae isolate 3665 after 14 passages with Telithromycin measured after 10 antibiotic-free subculture by multi-step resistance selection technique
Streptococcus pneumoniae [12] = experiment: Antimicrobial activity against drug-resistant Streptococcus pneumoniae isolate 3665 after 38 passages with moxifloxacin measured after 10 antibiotic-free subculture by multi-step resistance selection technique
Streptococcus pneumoniae [13] = experiment: Antimicrobial activity against drug-resistant Streptococcus pneumoniae isolate 24 after 50 passages with moxifloxacin measured after 10 antibiotic-free subculture by multi-step resistance selection technique; summary of the method: as §1
Streptococcus pneumoniae [14] = experiment: Antimicrobial activity against drug-resistant Streptococcus pneumoniae isolate 3665 after 50 passages by multi-step resistance selection technique; summary of the method: as §2
Streptococcus pneumoniae [15] = experiment: Antimicrobial activity against drug-resistant Streptococcus pneumoniae isolate 3009 by NCCLS M7-A7 method
Streptococcus pneumoniae [16] = experiment: Antimicrobial activity against drug-resistant Streptococcus pneumoniae isolate 3274 by NCCLS M7-A7 method
Streptococcus pneumoniae [17] = experiment: Antimicrobial activity against drug-resistant Streptococcus pneumoniae isolate 3009 after 19 passages with moxifloxacin measured after 10 antibiotic-free subculture by multi-step resistance selection technique; summary of the method: as §1
Streptococcus pneumoniae [18] = experiment: Antimicrobial activity against drug-resistant Streptococcus pneumoniae isolate 3243 after 41 passages with clarithromycin measured after 10 antibiotic-free subculture by multi-step resistance selection technique
Streptococcus pneumoniae [19] = experiment: Antimicrobial activity against drug-resistant Streptococcus pneumoniae isolate 3009 after 50 passages by multi-step resistance selection technique; summary of the method: as §3
Streptococcus pneumoniae [20] = experiment: Antimicrobial activity against drug-resistant Streptococcus pneumoniae isolate 3274 after 48 passages with Telithromycin measured after 10 antibiotic-free subculture by multi-step resistance selection technique; summary of the method: as §1
Streptococcus pneumoniae [21] = experiment: Antimicrobial activity against drug-resistant Streptococcus pneumoniae isolate 2527 after 20 passages with azithromycin measured after 10 antibiotic-free subculture by multi-step resistance selection technique; summary of the method: as §1
Streptococcus pneumoniae [22] = experiment: Antimicrobial activity against drug-resistant Streptococcus pneumoniae isolate 1635 after 14 passages with azithromycin measured after 10 antibiotic-free subculture by multi-step resistance selection technique; summary of the method: as §1
Streptococcus pneumoniae [23] = experiment: Antimicrobial activity against drug-resistant Streptococcus pneumoniae isolate 3665 after 26 passages with clarithromycin measured after 10 antibiotic-free subculture by multi-step resistance selection technique
Streptococcus pneumoniae [24] = experiment: Antimicrobial activity against drug-resistant Streptococcus pneumoniae isolate 37 after 14 passages with Telithromycin measured after 10 antibiotic-free subculture by multi-step resistance selection technique
Streptococcus pneumoniae [25] = experiment: Antimicrobial activity against drug-resistant Streptococcus pneumoniae isolate 1076 after 35 passages with moxifloxacin measured after 10 antibiotic-free subculture by multi-step resistance selection technique; summary of the method: as §1
Streptococcus pneumoniae [26] = experiment: Antimicrobial activity against drug-resistant Streptococcus pneumoniae isolate 3413 after 50 passages by multi-step resistance selection technique
Summary of the method: (§4)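 Daily serial passage in subinhibitory drug levels in 1 ml cation-adjusted Mueller-Hinton broth with 5% lysed horse blood; fresh broth for tigecycline. Each day, 10 μl were taken from the tube one to two dilutions below the MIC whose turbidity matched the growth control, and used to set the next MIC. MIC by macrodilution.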

Streptococcus pneumoniae [27] = experiment: Antimicrobial activity against drug-resistant Streptococcus pneumoniae isolate 1077 after 29 passages with azithromycin measured after 10 antibiotic-free subculture by multi-step resistance selection technique; summary of the method: as §1
Streptococcus pneumoniae [28] = experiment: Antimicrobial activity against drug-resistant Streptococcus pneumoniae isolate 3009 after 18 passages with levofloxacin measured after 10 antibiotic-free subculture by multi-step resistance selection technique; summary of the method: as §1
Streptococcus pneumoniae [29] = experiment: Antimicrobial activity against drug-resistant Streptococcus pneumoniae isolate 2527 after 50 passages by multi-step resistance selection technique; summary of the method: as §3
Streptococcus pneumoniae [30] = experiment: Antimicrobial activity against drug-resistant Streptococcus pneumoniae isolate 3676 after 50 passages with moxifloxacin measured after 10 antibiotic-free subculture by multi-step resistance selection technique
Streptococcus pneumoniae [31] = experiment: Antimicrobial activity against drug-resistant Streptococcus pneumoniae isolate 2527 by NCCLS M7-A7 method
Streptococcus pneumoniae [32] = experiment: Antimicrobial activity against drug-resistant Streptococcus pneumoniae isolate 1635 after 49 passages with clarithromycin measured after 10 antibiotic-free subculture by multi-step resistance selection technique
Streptococcus pneumoniae [33] = experiment: Antimicrobial activity against drug-resistant Streptococcus pneumoniae isolate 2527 after 14 passages with gemifloxacin measured after 10 antibiotic-free subculture by multi-step resistance selection technique; summary of the method: as §1
Streptococcus pneumoniae [34] = experiment: Antimicrobial activity against drug-resistant Streptococcus pneumoniae isolate 24 by NCCLS M7-A7 method
Streptococcus pneumoniae [35] = experiment: Antimicrobial activity against drug-resistant Streptococcus pneumoniae isolate 1076 after 14 passages with Telithromycin measured after 10 antibiotic-free subculture by multi-step resistance selection technique; summary of the method: as §1
Streptococcus pneumoniae [36] = experiment: Antimicrobial activity against drug-resistant Streptococcus pneumoniae isolate 37 by NCCLS M7-A7 method
Streptococcus pneumoniae [37] = experiment: Antimicrobial activity against drug-resistant Streptococcus pneumoniae isolate 1635 after 14 passages with clindamycin measured after 10 antibiotic-free subculture by multi-step resistance selection technique
Streptococcus pneumoniae [38] = experiment: Antimicrobial activity against drug-resistant Streptococcus pneumoniae isolate 3413 by NCCLS M7-A7 method
Streptococcus pneumoniae [39] = experiment: Antimicrobial activity against drug-resistant Streptococcus pneumoniae isolate 1077 after 15 passages with Telithromycin measured after 10 antibiotic-free subculture by multi-step resistance selection technique; summary of the method: as §1
Streptococcus pneumoniae [40] = experiment: Antimicrobial activity against drug-resistant Streptococcus pneumoniae isolate 3676 after 14 passages with Telithromycin measured after 10 antibiotic-free subculture by multi-step resistance selection technique
Streptococcus pneumoniae [41] = experiment: Antimicrobial activity against drug-resistant Streptococcus pneumoniae isolate 1076 by NCCLS M7-A7 method
Streptococcus pneumoniae [42] = experiment: Antimicrobial activity against drug-resistant Streptococcus pneumoniae isolate 3009 after 25 passages with clarithromycin measured after 10 antibiotic-free subculture by multi-step resistance selection technique
Streptococcus pneumoniae [43] = experiment: Antimicrobial activity against drug-resistant Streptococcus pneumoniae isolate 3009 after 21 passages with gemifloxacin measured after 10 antibiotic-free subculture by multi-step resistance selection technique; summary of the method: as §1
Streptococcus pneumoniae [44] = experiment: Antimicrobial activity against drug-resistant Streptococcus pneumoniae isolate 3274 after 50 passages by multi-step resistance selection technique; summary of the method: as §4
Streptococcus pneumoniae [45] = experiment: Antimicrobial activity against drug-resistant Streptococcus pneumoniae isolate 1635 by NCCLS M7-A7 method
Streptococcus pneumoniae [46] = experiment: Antimicrobial activity against drug-resistant Streptococcus pneumoniae isolate 1077 after 49 passages by multi-step resistance selection technique; summary of the method: as §3
Streptococcus pneumoniae [47] = experiment: Antimicrobial activity against drug-resistant Streptococcus pneumoniae isolate 3676 after 44 passages with clarithromycin measured after 10 antibiotic-free subculture by multi-step resistance selection technique
Streptococcus pneumoniae [48] = experiment: Antimicrobial activity against drug-resistant Streptococcus pneumoniae isolate 3243 by NCCLS M7-A7 method
Streptococcus pneumoniae [49] = experiment: Antimicrobial activity against drug-resistant Streptococcus pneumoniae isolate 3413 after 30 passages with Telithromycin measured after 10 antibiotic-free subculture by multi-step resistance selection technique; summary of the method: as §1
Streptococcus pneumoniae [50] = experiment: Antimicrobial activity against drug-resistant Streptococcus pneumoniae isolate 3676 by NCCLS M7-A7 method

Measured: MIC

CCC[C@@H]1C[C@@H](C(=O)N[C@@H]([C@H]2O[C@H](SC)[C@H](O)[C@@H](O)[C@H]2O)[C@H](C)Cl)N(C)C1 [CLINDAMYCIN]
2 µg/mL: Streptococcus pneumoniae [19]
0.5 µg/mL: Streptococcus pneumoniae [17] | Streptococcus pneumoniae [28] | Streptococcus pneumoniae [43]
0.25 µg/mL: Streptococcus pneumoniae [32]
0.06 µg/mL: Streptococcus pneumoniae [21] | Streptococcus pneumoniae [45] | Streptococcus pneumoniae [47] | Streptococcus pneumoniae [49]
> 64 µg/mL: Streptococcus pneumoniae [1] | Streptococcus pneumoniae [7] | Streptococcus pneumoniae [13] | Streptococcus pneumoniae [24] | Streptococcus pneumoniae [25] | Streptococcus pneumoniae [34] | Streptococcus pneumoniae [35] | Streptococcus pneumoniae [36] | Streptococcus pneumoniae [37]
1 µg/mL: Streptococcus pneumoniae [15] | Streptococcus pneumoniae [18] | Streptococcus pneumoniae [42]
8 µg/mL: Streptococcus pneumoniae [2] | Streptococcus pneumoniae [39]
8 ng/mL: Streptococcus pneumoniae [26] | Streptococcus pneumoniae [31] | Streptococcus pneumoniae [44]
4 µg/mL: Streptococcus pneumoniae [27] | Streptococcus pneumoniae [46]
0.03 µg/mL: Streptococcus pneumoniae [5] | Streptococcus pneumoniae [10] | Streptococcus pneumoniae [11] | Streptococcus pneumoniae [12] | Streptococcus pneumoniae [14] | Streptococcus pneumoniae [22] | Streptococcus pneumoniae [23] | Streptococcus pneumoniae [40] | Streptococcus pneumoniae [50]
64 µg/mL: Streptococcus pneumoniae [41]
0.016 µg/mL: all other assays above
